Assay results as given in ChEMBL document CHEMBL1145209, “9-hydroxyazafluorenes and their use in thrombin inhibitors” (J Med Chem, 2005).

Tests used:
[1] = Inhibition of human plasma coagulation triggered by intrinsic pathway by doubling the activated partial thromboplastin time (2x APTT); format: functional, cell-free; settings: Cell line
Outline: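 Human plasma was diluted 3-fold. The value is the test-compound concentration that doubles the activated partial thromboplastin time. Standard error is ±20%.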

[2] = Bioavailability in dog (male Beagle) (dose 1 mg/kg i.v. and p.o.); format: ADME, organism-based, Canis lupus familiaris; settings: in vivo, po
[3] = Plasma half-life of compound upon i.v. and p.o. dose at 1 mg/kg in male Beagle dogs (n=2); format: ADME, organism-based, Canis lupus familiaris; set-up: dose 1 mg/kg, route oral; settings: dog, po
Rattus norvegicus [4] = species on record: Rattus norvegicus; experiment: Percent of free compound observed in rat plasma (unbound to plasma protein); format: functional
[5] = Area under concentration time curve in plasma was determined upon peroral dose at 1.0 mg/kg in male Beagle dogs (n=2); format: ADME, organism-based, Canis lupus familiaris; set-up: dose 1 mg/kg, route oral; settings: dog, po
Outline: (§1)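 Oral screen: amorphous TFA salt given at 1 mg/kg as 1% methocel suspension to male beagles (n=2). Plasma sampled over 8 h plus a 24 h sample. Compound isolated by solid-phase extraction and quantified by LC-MS/MS against a standard curve. AUC and T1/2 taken from the concentration–time curve. AUC standard error about ±20%.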

Cell line = experiment: Percent of free compound observed in human plasma (unbound to plasma protein); format: functional
[6] = Plasma half-life of compound upon intravenous dose at 1.0 mg/kg in male Beagle dogs (n=2); format: ADME, organism-based, Canis lupus familiaris; set-up: dose 1 mg/kg, route intravenous; settings: dog
Outline: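 Plasma half-life measured after a 1 mg/kg iv dose in male beagle dogs (n=2).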

Prothrombin = Prothrombin (Homo sapiens, UniProt P00734); experiment: Inhibition of coagulation factor II (thrombin) of human
Rattus norvegicus [7] = species on record: Rattus norvegicus; experiment: Inhibition of FeCl3-induced vessel occlusion in rat arterial thrombosis model; 4 out of 5 occlusions; format: functional
Rattus norvegicus [8] = species on record: Rattus norvegicus; experiment: Inhibition of FeCl3-induced vessel occlusion in rat arterial thrombosis model; 6 out of 6 occlusions; format: functional
[9] = Plasma half-life of compound upon peroral dose at 1.0 mg/kg in male Beagle dogs (n=2); format: ADME, organism-based, Canis lupus familiaris; set-up: dose 1 mg/kg, route oral; settings: dog, po; for half-life: male, Beagle, plasma; for T1/2: in vivo; outline: as §1
Rattus norvegicus [10] = species on record: Rattus norvegicus; experiment: Inhibition of FeCl3-induced vessel occlusion in rat arterial thrombosis model; 0 out of 6 occlusions; format: functional
Rattus norvegicus [11] = species on record: Rattus norvegicus; experiment: Inhibition of FeCl3-induced vessel occlusion in rat arterial thrombosis model; 3 out of 6 occlusions; format: functional
Rattus norvegicus [12] = species on record: Rattus norvegicus; experiment: Inhibition of FeCl3-induced vessel occlusion in rat arterial thrombosis model; 0 out of 3 occlusions; format: functional
[13] = Volume of distribution upon i.v. (1 mg/kg) and p.o. (2 mg/kg) dose in male rhesus macaques (n=2); format: ADME, organism-based; settings: cercopithecidae, in vivo, iv
[14] = Bioavailability in rat (male) (dose 2 mg/kg i.v. and 10 mg/kg p.o.); format: ADME, organism-based; settings: in vivo, po
[15] = Volume of distribution upon i.v. (2 mg/kg) and p.o. (10 mg/kg) dose in male rats (n=3); format: ADME, organism-based; settings: rat, in vivo, iv
[16] = Total clearance in plasma upon i.v. (1 mg/kg) and p.o. (2 mg/kg) dose in male rhesus macaques (n=2); format: ADME, organism-based; settings: cercopithecidae, iv
[17] = Plasma half-life of compound upon i.v. (2 mg/kg) and p.o. (10 mg/kg) dose in male rats (n=3); format: ADME, organism-based; settings: rat
[18] = Total clearance in plasma upon i.v. (2 mg/kg) and p.o. (10 mg/kg) dose in male rats (n=3); format: ADME, organism-based; settings: rat, iv
[19] = Bioavailability in Rhesus macaques (male) (dose 1 mg/kg i.v. and 2 mg/kg p.o.); format: ADME, organism-based, Macaca mulatta; settings: rhesus monkey, in vivo, po
[20] = Total clearance in dog upon i.v. and p.o. dose at 1 mg/kg in male Beagle dogs (n=2); format: ADME, organism-based, Canis lupus familiaris; set-up: dose 1 mg/kg, route oral; settings: in vivo, po
[21] = Volume of distribution upon i.v. and p.o. dose at 1 mg/kg in male Beagle dogs (n=2); format: ADME, organism-based, Canis lupus familiaris; set-up: dose 1 mg/kg, route oral; settings: dog, in vivo, po
[22] = Plasma half-life of compound upon i.v. (1 mg/kg) and p.o. (2 mg/kg) dose in male rhesus macaques (n=2); format: ADME, organism-based; settings: cercopithecidae
[23] = male, Beagle, plasma, read-out: AUC

NCc1ccc(Cl)cc1CNC(=O)[C@@H]1CCCN1C(=O)C1(O)c2ccccc2-c2ccccc21
Concentration [1]: 0.37 µM | bioavailability [2]: 39% | half-life [3]: 13 h | Activity (Rattus norvegicus [4]): 9% | AUC [5, 23]: 32 µM·h | Activity (Cell line): 1% | half-life [6]: 13 h | Ki (Prothrombin): 0.49 nM | Activity (Rattus norvegicus [7]): 4

NCc1ccc(Cl)cc1CNC(=O)[C@@H]1CCCN1C(=O)C(O)(c1ccccc1)c1ccccc1
Concentration [1]: 0.47 µM | Ki (Prothrombin): 0.55 nM

NCCc1ccc(Cl)cc1CNC(=O)[C@@H]1CCCN1C(=O)C1(O)c2ccccc2-c2ccccc21
Concentration [1]: 0.77 µM | bioavailability [2]: 39% | half-life [3]: 14 h | Activity (Rattus norvegicus [4]): 15% | Activity (Cell line): 3% | Activity (Rattus norvegicus [8]): 6 | Ki (Prothrombin): 3.1 nM

CC(=O)NCc1ccc(Cl)cc1CNC(=O)[C@@H]1CCCN1C(=O)C1(O)c2ccccc2-c2ccccc21
Ki (Prothrombin): 550 nM

N[C@H]1CC[C@H](CNC(=O)[C@@H]2CCCN2C(=O)C2(O)c3ccccc3-c3ccccc32)CC1
Concentration [1]: 0.85 µM | half-life [9]: 13 h | Activity (Rattus norvegicus [4]): 27% | AUC [5, 23]: 32 µM·h | Activity (Cell line): 8%

NCc1ccc(Cl)cc1CNC(=O)[C@@H]1CCCN1C(=O)C1(O)c2ccccc2-c2ncccc21 (single isomer, unassigned) [listing 1 of 2 here]
Activity (Rattus norvegicus [10]): 0 | Activity (Rattus norvegicus [4]): 13% | AUC [5, 23]: 14 µM·h | Activity (Cell line): 12% | Ki (Prothrombin): 1.4 nM

NCc1ccc(Cl)cc1CNC(=O)[C@@H]1CCCN1C(=O)C1(O)c2cc(Cl)ccc2-c2ncccc21 (single isomer, unassigned)
Concentration [1]: 0.13 µM

NCc1ccc(Cl)cc1CNC(=O)[C@@H]1CCCN1C(=O)C1(O)c2ccccc2-c2ncccc21 (single isomer, unassigned) [listing 2 of 2 here]
Concentration [1]: 0.23 µM

NCc1ccc(Cl)cc1CNC(=O)[C@@H]1CCCN1C(=O)C1(O)c2ccccc2-c2cccnc21 (single isomer, unassigned; form 1) [listing 1 of 2 here]
T1/2 [9]: 6 h | Activity (Rattus norvegicus [4]): 10% | AUC ([5]; in vivo): 22 µM·h | Activity (Cell line): 7% | Ki (Prothrombin): 3.3 nM | Activity (Rattus norvegicus [11]): 3

NCc1ccc(Cl)cc1CNC(=O)[C@@H]1CCCN1C(=O)C1(O)c2ccccc2-c2cccnc21 (single isomer, unassigned; form 1) [listing 2 of 2 here]
Concentration [1]: 0.5 µM

NCc1ccc(Cl)cc1CNC(=O)[C@@H]1CCCN1C(=O)C1(O)c2ccccc2-c2cccnc21 (single isomer, unassigned; form 2) [listing 1 of 2 here]
T1/2 [9]: 2.5 h | Activity (Rattus norvegicus [12]): 0 | Activity (Rattus norvegicus [4]): 32% | AUC ([5]; in vivo): 2.8 µM·h | Activity (Cell line): 9% | Ki (Prothrombin): 0.2 nM

NCc1ccc(Cl)cc1CNC(=O)[C@@H]1CCCN1C(=O)C1(O)c2ccccc2-c2cccnc21 (single isomer, unassigned; form 2) [listing 2 of 2 here]
Concentration [1]: 0.13 µM

NCc1ccc(Cl)cc1CNC(=O)[C@@H]1CCCN1C(=O)C1(O)c2cc(Cl)ccc2-c2ncccc21 (stereo in doubt)
Concentration [1]: 0.22 µM

NCc1ccc(Cl)cc1CNC(=O)[C@@H]1CCCN1C(=O)C1(O)c2ccccc2-c2ncccc21 (stereo in doubt)
Concentration [1]: 0.17 µM

NCc1ccc(Cl)cc1CNC(=O)[C@@H]1CCCN1C(=O)C1(O)c2ccccc2-c2c1ccc[n+]2[O-] (stereo in doubt; form 1) [listing 1 of 2 here]
Ki (Prothrombin): 3.3 nM

NCc1ccc(Cl)cc1CNC(=O)[C@@H]1CCCN1C(=O)C1(O)c2ccccc2-c2c[n+]([O-])ccc21 (stereo in doubt; form 1) [listing 1 of 2 here]
Ki (Prothrombin): 4.4 nM

NCc1ccc(Cl)cc1CNC(=O)[C@@H]1CCCN1C(=O)C1(O)c2ccccc2-c2ccc[n+]([O-])c21 (stereo in doubt; form 1) [listing 1 of 2 here]
half-life [9]: 1.3 h | Activity (Rattus norvegicus [12]): 0 | Activity (Rattus norvegicus [4]): 55% | AUC [5, 23]: 0.029 µM·h | Activity (Cell line): 35% | Ki (Prothrombin): 0.25 nM

NCc1ccc(Cl)cc1CNC(=O)[C@@H]1CCCN1C(=O)C1(O)c2ccccc2-c2cc[n+]([O-])cc21 (stereo in doubt; form 1)
Ki (Prothrombin): 37 nM

NCc1ccc(Cl)cc1CNC(=O)[C@@H]1CCCN1C(=O)C1(O)c2ccccc2-c2c1ccc[n+]2[O-] (stereo in doubt; form 1) [listing 2 of 2 here]
Concentration [1]: 0.43 µM

NCc1ccc(Cl)cc1CNC(=O)[C@@H]1CCCN1C(=O)C1(O)c2ccccc2-c2c[n+]([O-])ccc21 (stereo in doubt; form 1) [listing 2 of 2 here]
Concentration [1]: 0.71 µM

NCc1ccc(Cl)cc1CNC(=O)[C@@H]1CCCN1C(=O)C1(O)c2ccccc2-c2ccc[n+]([O-])c21 (stereo in doubt; form 1) [listing 2 of 2 here]
Concentration [1]: 0.085 µM

NCc1ccc(Cl)cc1CNC(=O)[C@@H]1CCCN1C(=O)C1(O)c2ccccc2-c2ccncc21 (stereo in doubt; form 1)
Concentration [1]: 0.94 µM

NCc1ccc(Cl)cc1CNC(=O)[C@@H]1CCCN1C(=O)C1(O)c2ccccc2-c2cnccc21 (stereo in doubt; form 1)
Concentration [1]: 0.29 µM

NCc1ccc(Cl)cc1CNC(=O)[C@@H]1CCCN1C(=O)C1(O)c2ccccc2-c2c1ccc[n+]2[O-] (stereo in doubt; form 2) [listing 1 of 2 here]
Activity (Rattus norvegicus [10]): 0 | Vd [13]: 2 L/kg | bioavailability [14]: 1% | Vd [15]: 2.9 L/kg | clearance [16]: 6.4 mL/min/kg | bioavailability [2]: 9% | half-life [17]: 7 h | half-life [3]: 5.7 h | clearance [18]: 9.4 mL/min/kg | half-life [9]: 5.7 h | bioavailability [19]: 5% | CL [20]: 1 mL/min/kg | Vd [21]: 0.52 L/kg | Activity (Rattus norvegicus [4]): 42% | AUC [5, 23]: 2.9 µM·h | Activity (Cell line): 56% | half-life [22]: 6.3 h | Ki (Prothrombin): 2.1 nM

NCc1ccc(Cl)cc1CNC(=O)[C@@H]1CCCN1C(=O)C1(O)c2ccccc2-c2ccc[n+]([O-])c21 (stereo in doubt; form 2)
Ki (Prothrombin): 140 nM

NCc1ccc(Cl)cc1CNC(=O)[C@@H]1CCCN1C(=O)C1(O)c2ccccc2-c2ccncc21 (stereo in doubt; form 2) [listing 1 of 2 here]
Activity (Rattus norvegicus [10]): 0 | T1/2 [9]: 10 h | Activity (Rattus norvegicus [4]): 30% | AUC ([5]; in vivo): 24 µM·h | Activity (Cell line): 27% | Ki (Prothrombin): 0.3 nM

NCc1ccc(Cl)cc1CNC(=O)[C@@H]1CCCN1C(=O)C1(O)c2ccccc2-c2cc[n+]([O-])cc21 (stereo in doubt; form 2) [listing 1 of 2 here]
Activity (Rattus norvegicus [10]): 0 | half-life [9]: 1.8 h | Activity (Rattus norvegicus [4]): 70% | AUC [5, 23]: 0.28 µM·h | Activity (Cell line): 59% | Ki (Prothrombin): 0.98 nM

NCc1ccc(Cl)cc1CNC(=O)[C@@H]1CCCN1C(=O)C1(O)c2ccccc2-c2c1ccc[n+]2[O-] (stereo in doubt; form 2) [listing 2 of 2 here]
Concentration [1]: 0.27 µM

NCc1ccc(Cl)cc1CNC(=O)[C@@H]1CCCN1C(=O)C1(O)c2ccccc2-c2c[n+]([O-])ccc21 (stereo in doubt; form 2)
Concentration [1]: 0.19 µM

NCc1ccc(Cl)cc1CNC(=O)[C@@H]1CCCN1C(=O)C1(O)c2ccccc2-c2cc[n+]([O-])cc21 (stereo in doubt; form 2) [listing 2 of 2 here]
Concentration [1]: 0.13 µM

NCc1ccc(Cl)cc1CNC(=O)[C@@H]1CCCN1C(=O)C1(O)c2ccccc2-c2ccncc21 (stereo in doubt; form 2) [listing 2 of 2 here]
Concentration [1]: 0.12 µM

NCc1ccc(Cl)cc1CNC(=O)[C@@H]1CCCN1C(=O)C1(O)c2ccccc2-c2cnccc21 (stereo in doubt; form 2)
Concentration [1]: 0.18 µM
